The source made the active and inactive calls. No cut-off for these calls is given here.
What was measured:
[1] = molecular target: NT-3 growth factor receptor (Homo sapiens) (UniProt Q16288); assay: Inhibition of TRKC (unknown origin) assessed as remaining activity at 1 uM by Kinome scan method relative to control
[2] = molecular target: Citron Rho-interacting kinase (Homo sapiens) (UniProt O14578); assay: Inhibition of CIT (unknown origin) assessed as remaining activity at 1 uM by Kinome scan method relative to control
Sequence of Citron Rho-interacting kinase (Homo sapiens) (O14578 whole entry): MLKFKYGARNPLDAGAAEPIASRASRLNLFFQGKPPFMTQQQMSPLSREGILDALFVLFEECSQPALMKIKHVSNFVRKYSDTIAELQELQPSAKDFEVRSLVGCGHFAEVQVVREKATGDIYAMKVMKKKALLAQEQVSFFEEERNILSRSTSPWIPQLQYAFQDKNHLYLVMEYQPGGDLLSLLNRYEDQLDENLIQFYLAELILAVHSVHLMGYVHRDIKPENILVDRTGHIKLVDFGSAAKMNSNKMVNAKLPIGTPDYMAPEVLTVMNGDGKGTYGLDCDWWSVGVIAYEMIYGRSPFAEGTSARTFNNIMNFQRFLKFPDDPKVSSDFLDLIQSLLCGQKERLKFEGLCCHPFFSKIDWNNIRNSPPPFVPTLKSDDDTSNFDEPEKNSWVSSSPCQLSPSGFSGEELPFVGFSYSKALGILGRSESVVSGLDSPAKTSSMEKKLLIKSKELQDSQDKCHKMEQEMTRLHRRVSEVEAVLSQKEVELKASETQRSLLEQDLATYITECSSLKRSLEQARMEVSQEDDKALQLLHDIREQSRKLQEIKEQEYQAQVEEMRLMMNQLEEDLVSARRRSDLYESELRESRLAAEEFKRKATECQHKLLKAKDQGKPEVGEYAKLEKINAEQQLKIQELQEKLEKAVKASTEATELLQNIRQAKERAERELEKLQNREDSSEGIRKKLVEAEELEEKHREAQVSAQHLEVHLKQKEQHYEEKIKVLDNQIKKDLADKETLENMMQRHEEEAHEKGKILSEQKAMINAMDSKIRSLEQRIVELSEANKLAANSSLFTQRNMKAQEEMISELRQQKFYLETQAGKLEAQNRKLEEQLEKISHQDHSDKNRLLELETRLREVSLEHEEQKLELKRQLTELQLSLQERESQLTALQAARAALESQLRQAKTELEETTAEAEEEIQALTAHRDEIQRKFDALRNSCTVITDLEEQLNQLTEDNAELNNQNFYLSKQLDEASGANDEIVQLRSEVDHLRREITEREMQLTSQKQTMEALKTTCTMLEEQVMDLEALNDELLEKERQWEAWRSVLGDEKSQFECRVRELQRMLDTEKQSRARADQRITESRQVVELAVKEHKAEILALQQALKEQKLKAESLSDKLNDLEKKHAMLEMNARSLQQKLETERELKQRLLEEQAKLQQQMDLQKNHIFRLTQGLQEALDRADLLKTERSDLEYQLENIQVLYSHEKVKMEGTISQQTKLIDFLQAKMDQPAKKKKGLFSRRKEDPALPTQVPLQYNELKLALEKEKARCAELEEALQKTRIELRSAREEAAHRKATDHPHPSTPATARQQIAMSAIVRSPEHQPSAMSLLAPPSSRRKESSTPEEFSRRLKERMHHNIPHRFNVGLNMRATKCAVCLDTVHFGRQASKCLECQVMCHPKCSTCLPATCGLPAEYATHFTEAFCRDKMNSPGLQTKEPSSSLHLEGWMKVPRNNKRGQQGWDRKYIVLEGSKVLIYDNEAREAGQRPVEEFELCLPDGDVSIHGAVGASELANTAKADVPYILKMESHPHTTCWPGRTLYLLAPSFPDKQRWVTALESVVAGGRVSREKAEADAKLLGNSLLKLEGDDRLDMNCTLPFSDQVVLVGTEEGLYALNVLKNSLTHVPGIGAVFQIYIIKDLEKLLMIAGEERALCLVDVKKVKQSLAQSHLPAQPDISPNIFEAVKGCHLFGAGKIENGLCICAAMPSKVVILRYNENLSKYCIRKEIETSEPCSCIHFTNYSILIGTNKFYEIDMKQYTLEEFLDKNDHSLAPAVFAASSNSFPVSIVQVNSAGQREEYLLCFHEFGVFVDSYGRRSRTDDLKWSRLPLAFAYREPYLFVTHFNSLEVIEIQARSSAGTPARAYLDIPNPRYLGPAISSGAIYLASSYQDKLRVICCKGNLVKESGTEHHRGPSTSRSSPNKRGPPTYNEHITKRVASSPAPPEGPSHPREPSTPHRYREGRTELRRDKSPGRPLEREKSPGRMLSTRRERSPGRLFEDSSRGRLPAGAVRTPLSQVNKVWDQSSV
Outline: (§1)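 Active-site-dependent competition-binding profiling (KINOMEscan) at 1 μM against a 468-kinase panel; compound supplied from a 10 mM DMSO stock. Read-out is ctrl% = (test signal − positive control signal)/(negative control signal − positive control signal) × 100. DMSO is the negative control (100%) and a control compound the positive control (0%). Lower ctrl% means tighter binding.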

[3] = test system: Tyrosine-protein kinase ABL1 (Homo sapiens), P00519 [Q252H]; assay: Inhibition of phosphorylated ABL1 Q252H mutant (unknown origin) assessed as remaining activity at 1 uM by Kinome scan method relative to control
[4] = molecular target: Fibroblast growth factor receptor 2 (Homo sapiens) (UniProt P21802); assay: Inhibition of FGFR2 (unknown origin) assessed as remaining activity at 1 uM by Kinome scan method relative to control
[5] = molecular target: Cyclin-dependent kinase 4 (Homo sapiens) (UniProt P11802); assay: Inhibition of CDK4 (unknown origin) assessed as remaining activity at 1 uM by Kinome scan method relative to control; outline: as §1
[6] = Clearance in male Sprague-Dawley rat at 5 mg/kg, iv measured for 24 hrs by LC-MS/MS analysis; type: ADME, organism-based; settings: in vivo
Outline: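 Sprague-Dawley rats, single intravenous or oral dose. Parameters (half-life, AUC, bioavailability) reported in a supplementary table.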

[7] = test system: Mus musculus; assay: Protection against APAP induced liver injury in mouse assessed as decrease in ALT level at 1 mg/kg, ip administered at 2.5 hrs; type: functional, organism-based; settings: Serum
[8] = molecular target: Serine/threonine-protein kinase Sgk2 (Homo sapiens) (UniProt Q9HBY8); assay: Inhibition of SGK2 (unknown origin) assessed as remaining activity at 1 uM by Kinome scan method relative to control
Sequence of Serine/threonine-protein kinase Sgk2 (Homo sapiens) (Q9HBY8 whole entry): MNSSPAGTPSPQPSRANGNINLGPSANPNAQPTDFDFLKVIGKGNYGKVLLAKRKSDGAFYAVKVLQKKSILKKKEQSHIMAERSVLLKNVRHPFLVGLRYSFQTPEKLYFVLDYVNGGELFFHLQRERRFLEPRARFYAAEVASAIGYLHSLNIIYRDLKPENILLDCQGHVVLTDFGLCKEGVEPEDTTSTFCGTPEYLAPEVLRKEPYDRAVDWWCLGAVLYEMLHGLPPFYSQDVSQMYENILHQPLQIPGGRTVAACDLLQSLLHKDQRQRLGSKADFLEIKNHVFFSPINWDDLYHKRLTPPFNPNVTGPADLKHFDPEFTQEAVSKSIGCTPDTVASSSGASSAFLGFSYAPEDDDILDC

[9] = test system: Epidermal growth factor receptor (Homo sapiens), P00533 [G719S]; assay: Inhibition of EGFR G719S mutant (unknown origin) assessed as remaining activity at 1 uM by Kinome scan method relative to control
[10] = molecular target: Cyclin-dependent kinase 2 (Homo sapiens) (UniProt P24941); assay: Inhibition of CDK2 (unknown origin) assessed as remaining activity at 1 uM by Kinome scan method relative to control; outline: as §1
[11] = test system: Mus musculus; assay: Protection against APAP induced liver injury in mouse assessed as cell death at 1 mg/kg, ip administered at 1.5 hrs in the presence of NAC relative to control; type: functional
[12] = molecular target: Ribosomal protein S6 kinase alpha-5 (Homo sapiens) (UniProt O75582); assay: Inhibition of N-terminal kinase domain RPS6KA5 (unknown origin) assessed as remaining activity at 1 uM by Kinome scan method relative to control
Sequence of Ribosomal protein S6 kinase alpha-5 (Homo sapiens) (O75582 whole entry, looked up, the tested form may be a part): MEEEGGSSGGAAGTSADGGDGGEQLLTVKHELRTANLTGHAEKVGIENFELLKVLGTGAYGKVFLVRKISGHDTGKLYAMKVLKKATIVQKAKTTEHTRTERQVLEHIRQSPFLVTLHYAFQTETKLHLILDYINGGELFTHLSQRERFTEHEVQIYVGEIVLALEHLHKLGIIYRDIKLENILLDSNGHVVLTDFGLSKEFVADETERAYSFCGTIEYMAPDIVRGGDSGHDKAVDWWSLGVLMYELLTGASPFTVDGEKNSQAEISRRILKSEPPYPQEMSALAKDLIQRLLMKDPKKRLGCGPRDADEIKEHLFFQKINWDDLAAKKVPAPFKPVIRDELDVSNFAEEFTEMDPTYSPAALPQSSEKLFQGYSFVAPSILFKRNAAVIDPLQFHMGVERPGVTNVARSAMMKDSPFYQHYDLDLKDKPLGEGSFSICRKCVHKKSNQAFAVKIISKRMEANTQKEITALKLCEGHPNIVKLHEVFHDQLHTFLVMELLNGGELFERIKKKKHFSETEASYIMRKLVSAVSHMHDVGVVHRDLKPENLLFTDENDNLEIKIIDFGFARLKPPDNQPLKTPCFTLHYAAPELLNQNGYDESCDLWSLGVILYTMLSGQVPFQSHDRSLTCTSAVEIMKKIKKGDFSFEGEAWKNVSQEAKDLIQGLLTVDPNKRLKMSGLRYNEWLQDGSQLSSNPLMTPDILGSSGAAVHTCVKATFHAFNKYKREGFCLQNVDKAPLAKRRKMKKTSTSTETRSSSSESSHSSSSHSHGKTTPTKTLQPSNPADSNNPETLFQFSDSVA

[13] = Inhibition of recombinant His-tagged full-length MST1 Y101F/D109A mutant (unknown origin) expressing in Escherichia coli assessed as MOB1 phosphorylation level incubated for 15 min by immunoblot analysis; set-up: species or system Homo sapiens
[14] = Toxicity in APAP induced liver injury in mouse assessed as cancer cell growth at 1 mg/kg, ip administered for > 10 months; type: organism-based; settings: in vivo, 7300 h
[15] = molecular target: Interferon-induced, double-stranded RNA-activated protein kinase (Homo sapiens) (UniProt P19525); assay: Inhibition of PRKR (unknown origin) assessed as remaining activity at 1 uM by Kinome scan method relative to control
[16] = molecular target: Focal adhesion kinase 1 (Homo sapiens) (UniProt Q05397); assay: Inhibition of FAK (unknown origin) assessed as remaining activity at 1 uM by Kinome scan method relative to control
Sequence of Focal adhesion kinase 1 (Homo sapiens) (Q05397 2-1052 limits assumed): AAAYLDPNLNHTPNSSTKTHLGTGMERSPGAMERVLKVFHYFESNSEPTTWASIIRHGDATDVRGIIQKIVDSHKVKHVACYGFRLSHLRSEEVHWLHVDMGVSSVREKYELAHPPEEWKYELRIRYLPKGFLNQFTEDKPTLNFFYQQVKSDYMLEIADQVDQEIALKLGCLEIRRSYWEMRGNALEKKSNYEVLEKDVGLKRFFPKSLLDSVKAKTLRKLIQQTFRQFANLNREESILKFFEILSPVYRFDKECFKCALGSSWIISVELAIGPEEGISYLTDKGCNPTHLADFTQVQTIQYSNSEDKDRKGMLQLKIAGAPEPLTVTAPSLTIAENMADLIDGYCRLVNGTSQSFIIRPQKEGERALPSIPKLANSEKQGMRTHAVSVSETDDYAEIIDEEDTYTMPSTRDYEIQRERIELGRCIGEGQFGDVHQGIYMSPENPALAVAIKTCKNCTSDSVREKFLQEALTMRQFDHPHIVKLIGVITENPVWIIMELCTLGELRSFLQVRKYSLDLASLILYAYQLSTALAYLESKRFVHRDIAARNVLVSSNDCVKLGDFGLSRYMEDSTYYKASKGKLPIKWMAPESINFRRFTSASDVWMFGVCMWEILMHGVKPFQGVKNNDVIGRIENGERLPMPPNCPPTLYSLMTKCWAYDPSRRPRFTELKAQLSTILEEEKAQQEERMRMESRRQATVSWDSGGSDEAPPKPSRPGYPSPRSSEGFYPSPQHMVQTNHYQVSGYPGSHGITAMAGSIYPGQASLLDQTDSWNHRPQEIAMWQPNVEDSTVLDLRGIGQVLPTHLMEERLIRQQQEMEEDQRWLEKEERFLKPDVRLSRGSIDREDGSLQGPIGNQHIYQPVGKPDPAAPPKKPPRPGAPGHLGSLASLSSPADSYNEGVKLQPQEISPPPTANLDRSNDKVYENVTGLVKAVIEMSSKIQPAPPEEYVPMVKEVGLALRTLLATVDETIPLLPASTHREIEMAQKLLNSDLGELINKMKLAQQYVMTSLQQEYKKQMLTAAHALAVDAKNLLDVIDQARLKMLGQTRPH

[17] = molecular target: Serine/threonine-protein kinase SIK1 (Homo sapiens) (UniProt P57059); assay: Inhibition of SIK (unknown origin) assessed as remaining activity at 1 uM by Kinome scan method relative to control
[18] = molecular target: Aurora kinase A (Homo sapiens, UniProt O14965); assay: Inhibition of AURKA (unknown origin) in presence of ATP by enzymatic assay
[19] = molecular target: Receptor-interacting serine/threonine-protein kinase 4 (Homo sapiens) (UniProt P57078); assay: Inhibition of RIPK4 (unknown origin) assessed as remaining activity at 1 uM by Kinome scan method relative to control
Sequence of Receptor-interacting serine/threonine-protein kinase 4 (Homo sapiens) (P57078 whole entry): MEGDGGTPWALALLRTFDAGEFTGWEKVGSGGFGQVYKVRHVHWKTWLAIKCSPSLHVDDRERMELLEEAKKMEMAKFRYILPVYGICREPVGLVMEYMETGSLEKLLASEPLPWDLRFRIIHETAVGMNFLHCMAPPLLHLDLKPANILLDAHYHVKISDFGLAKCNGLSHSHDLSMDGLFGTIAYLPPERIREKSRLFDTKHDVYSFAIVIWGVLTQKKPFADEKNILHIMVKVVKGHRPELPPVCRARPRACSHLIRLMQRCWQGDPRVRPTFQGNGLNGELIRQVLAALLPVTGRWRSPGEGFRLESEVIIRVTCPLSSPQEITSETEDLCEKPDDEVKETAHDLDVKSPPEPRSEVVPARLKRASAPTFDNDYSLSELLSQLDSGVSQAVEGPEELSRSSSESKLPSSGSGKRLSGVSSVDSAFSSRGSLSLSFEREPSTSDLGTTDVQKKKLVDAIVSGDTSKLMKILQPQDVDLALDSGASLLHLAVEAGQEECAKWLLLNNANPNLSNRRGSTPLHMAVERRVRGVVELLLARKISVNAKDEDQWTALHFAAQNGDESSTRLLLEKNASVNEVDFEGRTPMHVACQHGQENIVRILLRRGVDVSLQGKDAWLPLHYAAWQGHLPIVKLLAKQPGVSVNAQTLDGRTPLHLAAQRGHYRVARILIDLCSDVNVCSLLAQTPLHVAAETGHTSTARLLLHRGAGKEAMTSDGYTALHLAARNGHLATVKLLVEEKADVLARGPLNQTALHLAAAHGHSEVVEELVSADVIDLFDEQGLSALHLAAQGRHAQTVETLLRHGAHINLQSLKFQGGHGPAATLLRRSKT

[20] = molecular target: Calcium/calmodulin-dependent protein kinase kinase 2 (Homo sapiens) (UniProt Q96RR4); assay: Inhibition of CAMKK2 (unknown origin) assessed as remaining activity at 1 uM by Kinome scan method relative to control; outline: as §1
[21] = molecular target: Aurora kinase B (Homo sapiens, UniProt Q96GD4); assay: Inhibition of AURKB (unknown origin) assessed as remaining activity at 1 uM by Kinome scan method relative to control
Outline: (§2)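 Active-site-dependent competition-binding (KINOMEscan) panel of 468 kinases, test compound at 1 μM (from a 10 mM DMSO stock). Read-out is ctrl% = (test signal − positive control signal)/(negative control signal − positive control signal) × 100. DMSO is the negative control (100%) and a control compound is the positive control (0%). Lower ctrl% means tighter binding.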

[22] = molecular target: Mitogen-activated protein kinase kinase kinase 6 (Homo sapiens) (UniProt O95382); assay: Inhibition of ASK2 (unknown origin) assessed as remaining activity at 1 uM by Kinome scan method relative to control; outline: as §2
[23] = molecular target: T1, Serine/threonine-protein kinase 4 (Homo sapiens, UniProt Q13043); assay: Binding affinity to MST1 (unknown origin) assessed as dissociation constant
T1 sequence (Q13043 whole entry): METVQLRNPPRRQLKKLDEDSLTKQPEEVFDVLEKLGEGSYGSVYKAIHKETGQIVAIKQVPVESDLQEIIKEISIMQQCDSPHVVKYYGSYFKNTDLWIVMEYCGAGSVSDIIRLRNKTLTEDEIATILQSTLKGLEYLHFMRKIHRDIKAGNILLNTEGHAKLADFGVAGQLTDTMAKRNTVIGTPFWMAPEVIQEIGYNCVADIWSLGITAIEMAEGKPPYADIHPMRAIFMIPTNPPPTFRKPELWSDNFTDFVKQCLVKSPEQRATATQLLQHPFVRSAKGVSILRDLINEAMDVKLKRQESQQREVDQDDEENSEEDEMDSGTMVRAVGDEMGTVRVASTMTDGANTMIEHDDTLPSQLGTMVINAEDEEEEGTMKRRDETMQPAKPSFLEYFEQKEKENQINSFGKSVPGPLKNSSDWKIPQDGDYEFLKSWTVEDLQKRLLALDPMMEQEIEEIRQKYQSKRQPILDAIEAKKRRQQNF

[24] = molecular target: Serine/threonine-protein kinase TAO2 (Homo sapiens, UniProt Q9UL54); assay: Inhibition of TAOK2 (unknown origin) in presence of ATP by enzymatic assay
[25] = molecular target: Dual specificity protein kinase CLK3 (Homo sapiens) (UniProt P49761); assay: Inhibition of CLK3 (unknown origin) assessed as remaining activity at 1 uM by Kinome scan method relative to control; outline: as §1
[26] = Inhibition of phosphorylated ABL1 T315I mutant (unknown origin) in presence of ATP by enzymatic assay; set-up: species or system Homo sapiens

CN1C(=O)c2sccc2N(C)c2nc(Nc3ccc(S(N)(=O)=O)cc3)ncc21
Activity [1]: 55%
Activity [2]: 96%
Activity [3]: 6.8%
Activity [4]: 100%
Activity [5]: 86%
clearance [6]: 65.8 mL/min/kg
Activity [7]: Active
Activity [8]: 91%
Activity [9]: 78%
Activity [10]: 90%
Activity [11]: 100%
Activity [12]: 97%
IC50 [13]: 1390 nM
Activity [14]: Non-Toxic
Activity [15]: 100%
Activity [16]: 96%
Activity [17]: 100%
IC50 [18]: 19.4 nM
Activity [19]: 9.5%
Activity [20]: 84%
Activity [21]: 3.4%
Activity [22]: 84%
Kd [23]: 17 nM
IC50 [24]: 134 nM
Activity [25]: 85%
IC50 [26]: 16.6 nM

From ChEMBL document CHEMBL5705905, “Pharmacological targeting of kinases MST1 and MST2 augments tissue repair and regeneration” (Sci Transl Med, 2016)
